30 molecules from PubChem BioAssay can be followed below.

Active and inactive are the calls of the source.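 How the source made its calls, unless noted: active means mean duplicate potentiation above the buffer control mean plus 5 SD of buffer wells; inactive means the rest.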

A short description of experiment [1]: nonspecific flux increase, KCNQ1-free cells – parental CHO cells, counter-screen for KCNQ1 potentiator project (AID 493006;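 active means duplicate-averaged activation above buffer control mean plus 5 SD of those controls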). The conditions noted are these: parental CHO-K1 cells, FluxOR thallium flux, at 10 µM; active compounds read high. In short, it runs like this:
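Assay system: Untransfected host CHO-K1 cells with FluxOR thallium dye | Probe or stimulus: Potassium/thallium depolarization pulse | Schedule: Overnight 37 °C plating, 90 min RT dye, 20 min compound | Detection: Kinetic thallium-flux fluorescence | Read-out: Max-minus-min fluorescence over baseline, percent of buffer-to-R-L3 span | Benchmarks: Low control buffer, high control R-L3 activator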
(In general: Counterscreens check selectivity or assay interference.)

The target of experiment [2] is Potassium voltage-gated channel subfamily KQT member 1 (Homo sapiens) (UniProt P51787). Description: enhancement of KCNQ1 channel thallium flux – FluxOR thallium flux, CHO cells, duplicates, confirmation (AID 493007;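 active means potentiation averaged over duplicate wells exceeding buffer-only control mean by more than 3 SD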;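 on outcome: cells depolarized by a potassium plus thallium sulfate stimulus after compound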). Particulars: KCNQ1 cell line, FluxOR thallium flux fluorescence, at 10 µM; active compounds read high, % of reference activator effect, buffer zero. In short, it runs like this: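 Material: KCNQ1-expressing CHO cell line; Incubation: FluxOR dye loading 90 min, compound exposure 20 min, room temperature; Detection: FluxOR Tl+ flux fluorescence, 10 s baseline plus 110 s recording; Read-out: percent activation between buffer and R-L3 responses; Control set: buffer-only wells as 0% and R-L3 activator as 100%; Replication: duplicate wells per compound.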
Potassium voltage-gated channel subfamily KQT member 1 (Homo sapiens), sequence (P51787 whole entry, looked up): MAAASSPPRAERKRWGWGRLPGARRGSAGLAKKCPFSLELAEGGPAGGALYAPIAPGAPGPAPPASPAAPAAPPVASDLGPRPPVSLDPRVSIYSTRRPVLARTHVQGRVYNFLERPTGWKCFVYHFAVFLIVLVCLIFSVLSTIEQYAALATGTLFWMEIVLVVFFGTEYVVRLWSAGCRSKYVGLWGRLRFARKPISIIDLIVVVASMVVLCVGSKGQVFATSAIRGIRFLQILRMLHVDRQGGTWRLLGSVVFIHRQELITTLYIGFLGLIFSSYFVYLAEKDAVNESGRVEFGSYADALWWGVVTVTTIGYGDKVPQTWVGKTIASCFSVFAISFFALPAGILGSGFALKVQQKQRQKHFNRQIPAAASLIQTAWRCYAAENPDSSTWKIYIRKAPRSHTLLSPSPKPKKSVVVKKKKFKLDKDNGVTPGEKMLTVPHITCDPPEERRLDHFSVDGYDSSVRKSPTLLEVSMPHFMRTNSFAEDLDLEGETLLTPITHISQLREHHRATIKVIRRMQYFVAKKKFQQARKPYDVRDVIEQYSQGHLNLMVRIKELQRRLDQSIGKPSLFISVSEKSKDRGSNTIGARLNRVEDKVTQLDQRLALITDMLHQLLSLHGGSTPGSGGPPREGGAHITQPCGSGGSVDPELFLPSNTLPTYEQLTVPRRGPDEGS

In experiment [3] the target is Potassium voltage-gated channel subfamily KQT member 2 (Rattus norvegicus) (UniProt O88943). Description: KCNQ2 thallium flux enhancement – KCNQ2-CHO-K1 cells, selectivity assay for KCNQ1 potentiator project (AID 493009).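 Further: assay conditions were tuned for KCNQ1 rather than KCNQ2 modulators; signal is max minus min fluorescence divided by baseline after thallium stimulus.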 Particulars: FluxOR thallium flux fluorescence, at 10 µM; active compounds read high, scaled: buffer 0, activator control 100.
Potassium voltage-gated channel subfamily KQT member 2 (Rattus norvegicus), sequence (O88943 whole entry, looked up): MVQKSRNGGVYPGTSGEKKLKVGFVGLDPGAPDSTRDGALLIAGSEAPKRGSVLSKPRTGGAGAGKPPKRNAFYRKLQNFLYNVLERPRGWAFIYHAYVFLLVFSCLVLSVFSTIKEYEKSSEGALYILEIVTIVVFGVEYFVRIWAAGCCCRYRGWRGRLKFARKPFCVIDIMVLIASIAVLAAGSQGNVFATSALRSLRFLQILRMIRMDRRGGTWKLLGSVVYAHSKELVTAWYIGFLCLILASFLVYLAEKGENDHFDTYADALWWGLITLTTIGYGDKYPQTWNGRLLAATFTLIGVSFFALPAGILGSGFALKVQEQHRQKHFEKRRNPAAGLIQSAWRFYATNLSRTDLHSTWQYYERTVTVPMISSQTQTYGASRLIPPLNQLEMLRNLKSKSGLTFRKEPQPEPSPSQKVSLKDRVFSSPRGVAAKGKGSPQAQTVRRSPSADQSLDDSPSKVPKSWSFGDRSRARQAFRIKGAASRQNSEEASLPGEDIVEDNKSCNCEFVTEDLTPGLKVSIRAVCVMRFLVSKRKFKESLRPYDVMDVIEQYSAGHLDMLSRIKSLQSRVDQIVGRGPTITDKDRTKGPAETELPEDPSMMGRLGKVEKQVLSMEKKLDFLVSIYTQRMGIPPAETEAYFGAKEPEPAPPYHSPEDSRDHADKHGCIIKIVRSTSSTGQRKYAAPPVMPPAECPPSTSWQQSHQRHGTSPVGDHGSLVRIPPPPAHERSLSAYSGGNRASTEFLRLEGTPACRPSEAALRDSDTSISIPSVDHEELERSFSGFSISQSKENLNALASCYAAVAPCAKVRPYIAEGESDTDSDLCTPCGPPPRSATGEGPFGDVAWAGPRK
The target of experiment [4] is Potassium voltage-gated channel subfamily KQT member 1 (Homo sapiens) (UniProt P51787). Briefly: KCNQ1 activators by electrophysiology – IonWorks patch clamp, KCNQ1-CHO cells, orthogonal assay for KCNQ1 potentiator project, confirmation (AID 493184;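 active means current rise at least 3 SD above the untreated control mean in each of two repeat wells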). Particulars: automated patch clamp current, at 10 µM; active compounds read high. In short, it runs like this: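 assay system = KCNQ1-expressing CHO cells | medium = external bath solution at pH 7.4 | probe or stimulus = 2,000 ms depolarization, -90 to +40 mV | compound dosing = 10 µM final, single point | measured by = automated voltage clamp, amphotericin B perforated patch | measure = percent current increase versus pre-compound level | replication = duplicates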
On the technique in general: The patch-clamp technique gives a direct electrical read-out from membranes.

Experiment [5] has as its target Potassium voltage-gated channel subfamily E member 1 (Homo sapiens) + Potassium voltage-gated channel subfamily KQT member 1 (Homo sapiens) (UniProt P15382+P51787). Briefly: KCNQ1-E1 channel activation – thallium flux, CHO-K1 KCNQ1/E1 cells, selectivity assay for KCNQ1 potentiator project, confirmation (AID 493186;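 active means mean duplicate activation above the buffer control mean plus 5 SD of those controls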). Particulars: FluxOR thallium flux, at 10 µM; active compounds read high. In short, it runs like this:
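Test system – CHO-K1 cells with KCNQ1/E1 · Measured by – FluxOR Tl+ flux fluorescence, kinetic read · Controls – buffer low control, R-L3 high control · Times – dye 90 min, compound 20 min, room temperature · Replication – duplicate wells per compound · Doses – one test concentration · Evaluation – fluorescence rise relative to baseline, as percent of R-L3 response above buffer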

Potassium voltage-gated channel subfamily E member 1 (Homo sapiens) + Potassium voltage-gated channel subfamily KQT member 1 (Homo sapiens), sequence (P51787 whole entry, looked up): as the sequence (P51787 whole entry, looked up) above

Turning to `COC(=O)[C@H](C)NC(=O)Nc1cc(Cl)ccc1C`, the outcome in experiment [1], in experiment [2], in experiment [3], in experiment [4] and in experiment [5] was inactive.
Turning to `CCNc1nc(NCC)nc(C(=O)OCCO)n1`, the result in experiment [1], in experiment [2], in experiment [3], in experiment [4] and in experiment [5] was inactive.
For `S=c1[nH]nc(-c2ccco2)n1/N=C/c1cccc(Cl)c1Cl`, the result in experiment [1], in experiment [3], in experiment [4] and in experiment [5] was inactive. Besides, in experiment [2], the potentiation was 23.5% (active).
`O=C(Nc1nnc(-c2ccccc2)o1)c1ccc(Cl)cc1`: the outcome in experiment [1], in experiment [3] and in experiment [4] was inactive. Besides, in experiment [2], the potentiation is 24% (active). Besides, the activation in experiment [5] was 23.9% (active).
As to `CCCCS(=O)(=O)/C=C\C=C/S(=O)(=O)CCCC`, the result in experiment [1], in experiment [2], in experiment [3], in experiment [4] and in experiment [5] was inactive.
In the case of `CC1CCCCC1NC(=S)NC(=O)c1sc2ccccc2c1Cl` (stereo not given), the result in experiment [1], in experiment [3], in experiment [4] and in experiment [5] was inactive. The potentiation in experiment [2] is 54% (active).
In the case of `C/C(=N\Nc1nc(C)c(C)s1)c1ccc([N+](=O)[O-])cc1`, the result in experiment [1], in experiment [4] and in experiment [5] was inactive. Further, the potentiation was 43% (active) in experiment [2] and 150% (active) in experiment [3].
As for `O=C(Nc1ccccc1Br)c1ccccc1-c1ccccc1`, the outcome in experiment [1], in experiment [3], in experiment [4] and in experiment [5] was inactive. Also, the potentiation in experiment [2] is 29.5% (active).
Turning to `Cc1nc2c3cc(F)ccc3n(CCN3CCCCC3)c2s1`, the result in experiment [1], in experiment [3], in experiment [4] and in experiment [5] was inactive. Also, the potentiation in experiment [2] was 35% (active).
For `Cn1cc(C(=O)N/N=C/c2ccc([N+](=O)[O-])cc2)c2ccccc21`, the result in experiment [1], in experiment [2], in experiment [3], in experiment [4] and in experiment [5] was inactive.
Take `CCOC(=O)C(Sc1nnc(-c2ccncc2)o1)C(C)=O` (stereo not given): the result in experiment [1], in experiment [2], in experiment [3], in experiment [4] and in experiment [5] was inactive.
`CCOC(=O)Cn1c(C(=O)OCC)cc2sccc21`: the result in experiment [1], in experiment [3], in experiment [4] and in experiment [5] was inactive. For the same molecule, the potentiation in experiment [2] is 35.5% (active).
Consider `CSCC(C)N1CCC(n2nccc2NC(=O)CCOc2ccccc2)CC1` (stereo not given), for which the result in experiment [1], in experiment [2], in experiment [3], in experiment [4] and in experiment [5] was inactive.
In the case of `COc1ccc(C(=O)N=C2CCC(C#N)=C3c4cc(OC)c(OC)cc4CCN23)cc1`, the result in experiment [1], in experiment [3], in experiment [4] and in experiment [5] was inactive. Moreover, the potentiation in experiment [2] is 34.5% (active).
As for `S=C1N(c2ccccc2)C(c2ccccc2)N2CCCN12` (stereo not given), the outcome in experiment [1], in experiment [2], in experiment [3], in experiment [4] and in experiment [5] was inactive.
In the case of `O=C(NC(=S)Nc1cccc(Cl)c1N1CCCCC1)c1cccs1`, the result in experiment [1], in experiment [3], in experiment [4] and in experiment [5] was inactive. Moreover, in experiment [2], the potentiation was 54% (active).
Consider `Cc1cc(/C=N/NC(=O)C(O)(c2ccccc2)c2ccccc2)c(C)n1-c1ccccc1`, for which the outcome in experiment [1], in experiment [2], in experiment [3], in experiment [4] and in experiment [5] was inactive.
As to `O=C(NC(=S)Nc1nc2c(s1)CCCC2)c1ccccc1`, the outcome in experiment [1], in experiment [3], in experiment [4] and in experiment [5] was inactive. The potentiation in experiment [2] was 26% (active).
With `COCCOC(=O)/C(=C/c1ccc(OC(=O)c2ccccc2)cc1)C(C)=O`, the outcome in experiment [1], in experiment [2], in experiment [3], in experiment [4] and in experiment [5] was inactive.
With `O=C(NNC(=S)NC(=O)c1ccc(Br)cc1)c1cccc([N+](=O)[O-])c1`, the result in experiment [1], in experiment [2], in experiment [3], in experiment [4] and in experiment [5] was inactive.
In the case of `CCOc1cccc2sc(NC(=O)c3ccc(Br)s3)nc12`, the outcome in experiment [1], in experiment [2], in experiment [3], in experiment [4] and in experiment [5] was inactive.
Consider `Cc1nc(=S)c2c([nH]1)-c1ccccc1CC21CCCCC1`, for which the outcome in experiment [1], in experiment [4] and in experiment [5] was inactive. Further, the potentiation in experiment [2] is 84.5% (active); in experiment [3] it was 180% (active).
On to `Cc1ccc(Nc2ccc([N+](=O)[O-])cn2)cc1Cl`, for which the result in experiment [1], in experiment [2], in experiment [4] and in experiment [5] was inactive. In addition, the potentiation in experiment [3] was 144% (active).
Turning to `O=[N+]([O-])c1ccc(S(=O)(=O)CC(CN2CCCCC2)N2CCCCC2)cc1` (stereo not given), the result in experiment [1], in experiment [2], in experiment [3], in experiment [4] and in experiment [5] was inactive.
For `COc1ccccc1C(=O)NNC(=O)c1nn(Cc2ccccc2)c(=O)c2ccccc12`, the outcome in experiment [1], in experiment [2], in experiment [3], in experiment [4] and in experiment [5] was inactive.
For `CC12CCC(C/C1=N\N=C1\NC(=O)/C(=C\c3cccc(Br)c3)S1)C2(C)C` (stereo not given), the result in experiment [1], in experiment [4] and in experiment [5] was inactive. Also, the potentiation in experiment [2] is 51% (active); in experiment [3], 154% (active).
Take `S=c1[nH]nc(C2CCCCC2)n1/N=C/c1cccc(Cl)c1Cl`: the outcome in experiment [1], in experiment [3], in experiment [4] and in experiment [5] was inactive. Besides, the potentiation in experiment [2] is 41% (active).
`COc1ccc(C(=O)NC(=S)N(C)C2CCCCC2)cc1Br`: the outcome in experiment [1], in experiment [2], in experiment [3], in experiment [4] and in experiment [5] was inactive.
In the case of `CNCC/C=C1/c2ccccc2CSc2ccccc21`, the outcome in experiment [1], in experiment [2], in experiment [3], in experiment [4] and in experiment [5] was inactive.
For the molecule `CCOC(=O)N1CCC(NC(=O)c2cc(C(=O)NCc3ccc(F)cc3)ccc2CO)CC1`, the result in experiment [1], in experiment [2], in experiment [3], in experiment [4] and in experiment [5] was inactive.
